Data set [1] deals with Hepatitis B virus. Briefly: Antiviral activity against HBV infected in human HepAD38 cells assessed as reduction in total DNA production incubated for 2 days prior to compound washout followed by compound redosing and measured after 2 days by dot-blot analysis. The format is functional, organism-based. Put shortly:
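HepAD38 cells seeded at 3 × 10^4/well in tetracycline medium; next day washed twice with PBS and given tet-free complete medium with 2-fold serial dilutions, 1% final DMSO, replaced with fresh compound medium after 2 days. After 2 more days cells lysed (NP-40), DNA alkali-denatured, dot-blotted, probed with DIG-labelled HBV probe; chemiluminescence densitometry, variable-slope fit; mean ± SD of ≥2 experiments.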

Data set [2] is described as follows: Thermodynamic aqueous solubility in Dulbecco's phosphate buffered saline using solid sample incubated for 72 hrs under shaking condition by LC-MS/MS analysis. The format is physicochemical. The following applies: read-out: Therm_solubility.
The nature of data set [3]: Protein binding in mouse plasma at 5 uM incubated for 5 hrs by LC-MS/MS-based equilibrium dialysis method. In kind it is ADME, cell-free. Put shortly: (§1)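 Equilibrium dialysis in duplicate: compound spiked at 5 μM into normal human or mouse plasma, dialyzed against DPBS 5 h at 37 °C; both chambers sampled and quenched in acetonitrile with internal standard; LC-MS/MS gives percent bound.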
In general terms: In equilibrium dialysis only unbound substance equilibrates across the membrane.

Data set [4] can be described thus: Intrinsic clearance in human liver microsomes assessed as glucuronidation per mg protein at 1 uM in presence of UDPGA by LC-MS/MS analysis. In kind it is ADME, Microsome. An outline of the steps: (§2)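 Glucuronidation: typically 1 μM compound with 0.5 mg/mL microsomal protein, alamethicin 50 μg/mg protein, 1 mM MgCl2, 5 mM UDPGA in 0.1 M potassium phosphate pH 7.4, 37 °C; timed aliquots quenched in acetonitrile; LC-MS/MS gives CLint (μl/min/mg protein); triplicate; 7-hydroxycoumarin positive control.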
A general note: Liver microsomes are a subcellular fraction often used to study metabolism.

The nature of data set [5]: Stability in Dulbecco's phosphate buffered saline assessed as parent compound remaining at 1 uM after 24 hrs by LC-MS/MS analysis. In kind it is physicochemical. The following applies: read-out: Stability. Put shortly: (§3)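 Compound, typically 1 μM final, incubated in DPBS at 37 °C in triplicate; samples at 0, 1, 3, 6, 24 h quenched with 3 volumes acetonitrile containing internal standard; parent measured by LC-MS/MS.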

Data set [6] is described as follows: Half life in mouse plasma at 1 uM by LC-MS/MS analysis. In kind it is ADME, cell-free.
Data set [7] can be described thus: Protein binding in human plasma at 5 uM incubated for 5 hrs by LC-MS/MS-based equilibrium dialysis method. In kind it is ADME, cell-free. Put shortly:
as §1

Data set [8] can be described thus: Intrinsic clearance in mouse liver microsomes assessed as glucuronidation per mg protein at 1 uM in presence of UDPGA by LC-MS/MS analysis. The format is ADME, Microsome. Put shortly: as §2
The next data set deals with HepG2. Briefly: (§4) Cytotoxicity against human HepG2 cells assessed as reduction in cell viability incubated for 2 days prior to compound washout followed by compound redosing and measured after 2 days by XTT assay. The following applies: hepg2, 48 h. In kind it is cell-based. On the technique in general: Tetrazolium dyes change colour on reduction, which living cells bring about.

Data set [9] concerns Hepatitis B virus. Briefly: Binding affinity to HBV dimeric capsid protein C150 mutant expressed in Escherichia coli BL21 (DE3) at 20 uM by Sypro orange staining based RT-PCR analysis.
Data set [10] is described as follows: Half life in human plasma at 1 uM by LC-MS/MS analysis. The format is ADME, cell-free.
Data set [11] is described as follows: Intrinsic clearance in mouse liver microsomes assessed as NADPH-dependent metabolism per mg protein at 1 uM in presence of NADPH by LC-MS/MS analysis. The format is ADME, Microsome.
Data set [12] in a line: Intrinsic clearance in human liver microsomes assessed as NADPH-dependent metabolism per mg protein at 1 uM in presence of NADPH by LC-MS/MS analysis. The format is ADME, Microsome.
Data set [13] can be described thus: Oral bioavailability in CD-1 mouse at 10 mg/kg by LC-MS/MS analysis. The note with it: in vivo; for bioavailability: CD-1, mouse; for F: mouse. The format is ADME, organism-based. Put shortly: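 Male CD-1 mice (25–35 g), n = 4 per route; typical doses 2 mg/kg IV and 10 mg/kg PO in DPBS with up to 42% 2-hydroxypropyl-β-cyclodextrin; serial saphenous blood to 24 h (8 points); plasma by LC-MS/MS; non-compartmental analysis; F = (AUCpo/AUCiv)×(Doseiv/Dosepo).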

A short description of data set [14]: Half life in Dulbecco's phosphate buffered saline at 1 uM by LC-MS/MS analysis. In kind it is physicochemical. Put shortly:
as §3

A short description of data set [15]: Apparent permeability from apical to basolateral side in human Caco2 cells measured after 20 to 80 mins by LC-MS/MS analysis. The format is ADME, cell-based. The note with it: caco-2.
For data set [16], the system named is Hepatitis B virus. As to the kind of experiment: Disruption of HBV dimeric capsid protein C150 mutant assembly expressed in Escherichia coli BL21 (DE3) assessed as increase in capsid aggregation after 1 hr by uranyl acetate staining based transmission electron microscopic analysis. Put shortly:
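Purified C150 dimer (18 μM) in bicarbonate buffer, with compound or 1% DMSO, assembled by adding an equal volume of 100 mM HEPES pH 7.5, 1 M NaCl, 1 h at room temperature. Assemblies adsorbed to glow-discharged carbon-coated copper grids, negatively stained with 2% uranyl acetate and imaged by TEM for aggregates versus DMSO control.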

The nature of data set [17]: Apparent permeability from basolateral to apical side in human Caco2 cells measured after 20 to 80 mins by LC-MS/MS analysis. The format is ADME, cell-based. The following applies: caco-2.
The subject of data set [18] is Hepatitis B virus. Briefly: Disruption of HBV dimeric capsid protein C150 mutant assembly expressed in Escherichia coli BL21 (DE3) assessed as increase in capsid assembly at 20 uM by Sypro orange staining based RT-PCR analysis.
The nature of data set [19]: as §4. In kind it is cell-based. The following applies: HepG2 cells.

Molecules are shown by their SMILES. Values after ≈ are worked out from the molar mass of the structure shown. Active and inactive are the calls of the source.

Broadly, the EC50 is the midpoint of the concentration-response curve. For orientation: CC50 means the concentration giving 50% cytotoxicity. For `Cc1c(C(=O)Nc2ccc(F)c(Cl)c2)sc(N)c1C(N)=O`, the EC50 in the data set with Hepatitis B virus [1] was 0.31 µM. Besides, in data set [2], the solubility thermodynamic at 72 h amounted to 31 µM (≈ 10.2 µg/mL). The PPB worked out at 90% in data set [3] and 94% in [7]. Further, the “intrinsic clearance (CLint)” value is under 0.1 µL/min in data set [4] and 1.6 µL/min in [8]. For the same molecule, the remaining at 24 h, 1 µM in [5] is over 90%. Further, the t1/2 in data set [6] and in [10] was over 24 h throughout. The CC50 in the data set with HepG2 is over 100 µM. The result in the data set on Hepatitis B virus [9] was Active. Further, the “intrinsic clearance per mg protein” value in data set [11] worked out at 28 µL/min. Further, the Microsomal intrinsic clearance in [12] was 7.6 µL/min.

What is called bioavailability is the share of a dose that reaches the circulation, judged against a reference dose that is usually intravenous. `Cc1cc(NC(=O)c2sc(N)c(C(N)=O)c2C)ccc1Br` registered a bioavailability in [13] of 46%. In addition, the cytotoxic concentration (CC50) with HepG2 turned out to be 107 µM. In addition, the result in the data set with Hepatitis B virus [9] was Active.

Broadly, the half-life is how long it takes for the measured level to halve. Low values mean rapid decline, high ones slow decline. For the molecule `Cc1c(C(=O)Nc2ccccc2)sc(N)c1C(N)=O`, the concentration for a half-maximal effect (EC50) in the data set with Hepatitis B virus [1] is 3.4 µM. The solubility thermodynamic at 72 h in [2] turned out to be 19 µM (≈ 5.23 µg/mL). In data set [13], the bioavailability was in the range of 31 to 34%. The values for the PPB in data set [3] and in [7] were 50% and 86%, respectively. Further, the figures for the “intrinsic clearance (CLint)” value in data set [4] and in [8] were 2 µL/min and 4.4 µL/min, respectively. The remaining at 24 h, 1 µM in [5] was over 90%. In addition, the t1/2 in data set [6] and in data set [10] was over 24 h each time. This molecule also had a half-life at 1 µM in [14] of over 24 h. Moreover, the CC50 in the data set with HepG2 is over 100 µM. Also, in the data set on Hepatitis B virus [9], the outcome was Active. Moreover, in data set [11], the “intrinsic clearance per mg protein” value stood at 18 µL/min. For the same molecule, the Microsomal intrinsic clearance in [12] was 5 µL/min.

Regarding `Cc1c(C(=O)Nc2ccc(F)c(C(F)F)c2)sc(N)c1C(N)=O`, the solubility thermodynamic at 72 h in data set [2] amounted to 9.5 µM (≈ 3.26 µg/mL). This molecule registered a F in data set [13] of 25%. In addition, the PPB in data set [3] is 82%; in [7], 89%. In addition, the “intrinsic clearance (CLint)” value in data set [4] was found to be 3.2 µL/min; in data set [8], 10 µL/min. Also, the remaining at 24 h, 1 µM in data set [5] is over 90%. Further, the t1/2 in data set [6] and in data set [10] was over 24 h in each case. In the data set with HepG2, the CC50 was over 100 µM. Besides, the outcome with Hepatitis B virus [9] was Active. Further, in data set [11], the “intrinsic clearance per mg protein” value was determined as 22 µL/min. For the same molecule, the Microsomal intrinsic clearance in [12] came out at 5.8 µL/min.

Usually Papp stands for the rate of passage across a membrane or cell layer, normalised by area and donor concentration. With `Cc1cc(NC(=O)c2sc(N)c(C(N)=O)c2C)ccc1F`, the Papp in [15] is 18.6 ×10⁻⁶ cm/s; in [17] it was 26.9 ×10⁻⁶ cm/s. Further, the solubility thermodynamic at 72 h in data set [2] was 31 µM (≈ 9.53 µg/mL). In data set [13], this molecule came in with an F of 11%. In addition, the PPB in data set [3] was found to be 82%; in data set [7], 91%. The “intrinsic clearance (CLint)” value in [4] was under 0.1 µL/min; in data set [8], 5.2 µL/min. The outcome in the data set on Hepatitis B virus [16], in the data set with Hepatitis B virus [18] and in the data set on Hepatitis B virus [9] was Active. Further, the remaining at 24 h, 1 µM in data set [5] is over 90%. Moreover, the t1/2 in data set [6] and in data set [10] was over 24 h throughout. Further, the CC50 in the data set with HepG2 is over 100 µM. The “intrinsic clearance per mg protein” value in data set [11] was found to be 92 µL/min. In addition, the Microsomal intrinsic clearance in data set [12] stood at 14 µL/min.

On to `Cc1c(C(=O)Nc2ccc(F)c(F)c2)sc(N)c1C(N)=O`, for which the Papp in data set [15] turned out to be 24.8 ×10⁻⁶ cm/s; in [17], 27.6 ×10⁻⁶ cm/s. In addition, the solubility thermodynamic at 72 h in [2] turned out to be 11 µM (≈ 3.42 µg/mL). In addition, the results for the PPB in data set [3] and in data set [7] were 80% and 86%, respectively. For the same molecule, the “intrinsic clearance (CLint)” value in data set [4] is under 0.1 µL/min; in data set [8], 5.2 µL/min. In addition, in data set [5], the remaining at 24 h, 1 µM was over 90%. The t1/2 in [6] and in data set [10] was over 24 h each time. Moreover, the CC50 with HepG2 is over 100 µM. Further, the outcome in the data set on Hepatitis B virus [9] was Active. Further, the “intrinsic clearance per mg protein” value in data set [11] was 25 µL/min. Also, in data set [12], the Microsomal intrinsic clearance was determined as 3.4 µL/min.

With `Cc1c(C(=O)Nc2ccccc2)sc(N)c1C(N)=S`, the EC50 in the data set with Hepatitis B virus [1] is over 10 µM. In data set [19], the CC50 at 48 h was over 100 µM. Moreover, the result in the data set on Hepatitis B virus [9] was Active.

The values are drawn from ChEMBL document CHEMBL4411305, “5-Aminothiophene-2,4-dicarboxamide analogues as hepatitis B virus capsid assembly effectors” (Eur J Med Chem, 2019).
